# Measured values as given in ChEMBL document CHEMBL1687745 (Antimicrob Agents Chemother, 2009).
# The source made the active and inactive calls. The rule behind the calls is not given here.
# Assays:
# [1] = tested on: Enterococcus faecalis; experiment: Antimicrobial activity against Enterococcus faecalis 29212 clinical isolate by broth microdilution method; format: functional
# [2] = tested on: Staphylococcus aureus; experiment: Antimicrobial activity against Staphylococcus aureus by broth microdilution method; format: functional
# How it was run: (§1)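 Broth microdilution. Log-phase cultures (5 × 10^5 CFU/ml) seeded in 96-well plates with compound from 0 to 20 µM or 1% DMSO control. Incubated at 37°C for 16 to 20 h. Growth read as absorbance at 600 nm.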
# [3] = tested on: Mycolicibacterium smegmatis; experiment: Antimicrobial activity against Mycobacterium smegmatis 19420 by broth microdilution method; format: functional; how it was run: as §1
# [4] = tested on: HeLa; experiment: Effect on cell membrane integrity in human HeLa cells assessed as lactate dehydrogenase release at 32 times MIC against Staphylococcus aureus by CytoTox ONE homogenous membrane integrity assay; format: cell-based
# How it was run: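 Confluent HeLa cells in DMEM treated for 1 h with a range of compound concentrations, 1% DMSO final. […] LDH activity in the supernatant measured by a membrane-integrity kit.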
# [5] = tested on: Mycolicibacterium smegmatis; experiment: Antimicrobial activity against Mycobacterium smegmatis 700009 by broth microdilution method; format: functional; how it was run: as §1
# [6] = tested on: Enterococcus faecium; experiment: Antimicrobial activity against vancomycin-resistant Enterococcus faecium B42762 by broth microdilution method; format: functional
# [7] = tested on: Staphylococcus aureus; experiment: Antibacterial activity against MBX 1090 resistant Staphylococcus aureus NCTC8325 isolates selected on 10 to 12 days of serial passage through MBX 1090; format: functional
# How it was run: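 Eight independent S. aureus NCTC8325 cultures were grown with compound at 0.125× to 128× MIC. Each day, cells were passaged from the highest-concentration well still showing >50% of untreated growth, for up to 20 days. Colonies isolated from resistant cultures were confirmed by MIC assay.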
# [8] = tested on: Bacillus anthracis; experiment: Inhibition of spore germination in Bacillus anthracis Sterne spores at MIC after 4 hrs; format: functional, organism-based
# [9] = tested on: Bacillus subtilis; experiment: Antimicrobial activity against Bacillus subtilis clinical isolate by broth microdilution method; format: functional
# [10] = tested on: Burkholderia thailandensis; experiment: Antimicrobial activity against Burkholderia thailandensis by broth microdilution method; format: functional
# [11] = tested on: Escherichia coli; experiment: Antimicrobial activity against Escherichia coli J53 clinical isolate by broth microdilution method; format: functional
# [12] = tested on: Enterococcus faecalis; experiment: Antimicrobial activity against Enterococcus faecalis clinical isolate by broth microdilution method; format: functional; how it was run: as §1
# [13] = tested on: Bacillus subtilis; experiment: Effect on bacterial membrane permeability in Bacillus subtilis BD54 upto 10 times MIC using DiSC3 fluorescent dye staining based fluorimetric assay; format: functional, organism-based
# How it was run: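 B. subtilis BD54 grown in LB to OD600 0.4–0.5, washed, and resuspended to OD600 0.1 in 5 mM HEPES pH 7.4 with 20 mM glucose. Loaded with 1 µM DiSC3(5) for 10 min at room temperature, then 100 mM KCl added. […] Fluorescence read at 5 min (ex 622, em 670 nm). DNP 200 µg/ml positive control; mean ± SD of 8 wells.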
# [14] = tested on: Enterococcus faecalis; experiment: Antimicrobial activity against vancomycin-resistant Enterococcus faecalis ATCC 51575 by broth microdilution method; format: functional
# [15] = tested on: Bacillus anthracis; experiment: Antimicrobial activity against Bacillus anthracis Ames by broth microdilution method in presence of 10% fetal calf serum; format: functional
# [16] = tested on: J774.A1; experiment: Cytotoxicity against mouse J774A1 cells assessed as dead cells at 10 uM by Sytox green dye staining assay relative to untreated control; format: cell-based; details: j774.a1, 10 µM
# How it was run: (§2)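 J774A.1 macrophages, not infected, treated with 1% DMSO control or compound at 10 µM. Sytox green (impermeant to live cells) added for 15 min at 37°C. Cells centrifuged, washed twice in complete medium containing antibiotics, and analysed by flow cytometry for percent live and dead cells.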
# [17] = tested on: Staphylococcus aureus; experiment: Antibacterial activity against Staphylococcus aureus Smith infected in Swiss Webster mouse assessed as assessed as protection against microbe-induced mortality at 10 mg/kg, iv administered as single dose 15 mins post bacterial challenge measured 48 hrs post infection; format: functional
# How it was run: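 Swiss Webster mice (n = 10/group) were challenged i.p. with 8.3 × 10^8 CFU. After 15 min they received a single i.v. dose in 10% dimethyl acetamide–5% dextrose in water (pH 4.0), alongside vehicle and daptomycin (10 mg/kg) controls. Survival was followed for 48 h.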
# [18] = tested on: Bacillus anthracis; experiment: Antibacterial activity against Bacillus anthracis Ames spores infected in C57BL/6 mouse assessed as mouse survival rate at 10 mg/kg, ip for 5 days every 6 hrs administered 6 hrs post bacterial challenge measured up to 20 days post infection; format: functional; details: route intraperitoneal
# [19] = tested on: Bacillus pumilus; experiment: Antimicrobial activity against Bacillus pumilus clinical isolate by broth microdilution method; format: functional; how it was run: as §1
# [20] = tested on: Yersinia pestis; experiment: Antimicrobial activity against Yersinia pestis by broth microdilution method; format: functional
# [21] = tested on: Bacillus anthracis; experiment: Protection against Bacillus anthracis Sterne spores induced cell death in mouse J774A1 cells assessed as dead cells at 10 uM by Sytox green dye staining assay relative to untreated control; format: functional, J774.A1
# [22] = tested on: Bacillus anthracis; experiment: Antimicrobial activity against Bacillus anthracis Sterne vegetative cells by broth microdilution method; format: functional
# [23] = tested on: Pseudomonas aeruginosa; experiment: Antimicrobial activity against Pseudomonas aeruginosa PAO1 by broth microdilution method; format: functional; how it was run: as §1
# [24] = tested on: Bacillus anthracis; experiment: Antimicrobial activity against Bacillus anthracis Vollum clinical isolate by broth microdilution method; format: functional
# [25] = tested on: Klebsiella pneumoniae; experiment: Antimicrobial activity against Klebsiella pneumoniae 5657 by broth microdilution method; format: functional; how it was run: as §1
# [26] = tested on: Bacillus anthracis; experiment: microbe, parasite or virus in culture; details: Ames
# [27] = tested on: Staphylococcus aureus; experiment: Antimicrobial activity against Staphylococcus aureus ATCC 25923 by broth microdilution method; format: functional; how it was run: as §1
# [28] = tested on: Brevibacillus brevis; experiment: Antimicrobial activity against Bacillus brevis clinical isolate by broth microdilution method; format: functional; how it was run: as §1
# [29] = Cytotoxicity against mouse J774A1 cells assessed as live viable cells at 10 uM by Sytox green dye staining assay relative to untreated control; format: cell-based, J774.A1; details: read-out: Activity; how it was run: as §2
# [30] = tested on: Mycolicibacterium smegmatis; experiment: Antimicrobial activity against Mycobacterium smegmatis 35798 by broth microdilution method; format: functional; how it was run: as §1
# [31] = tested on: Bacillus licheniformis; experiment: Antimicrobial activity against Bacillus licheniformis clinical isolate by broth microdilution method; format: functional
# [32] = tested on: Bacillus subtilis; experiment: Inhibition of DNA synthesis in Bacillus subtilis BD54 at 5 X MIC by [3H]thymidine incorporation assay; format: functional, organism-based
# How it was run: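 Precursors were [methyl-3H]thymidine (DNA), [5-3H]uridine (RNA), L-[4,5-3H]leucine (protein) and N-acetyl-D-[1-3H]glucosamine (cell wall). Samples taken over time, precipitated with equal volume of ice-cold 20% TCA, filtered on glass fibre, and counted. cpm plotted against time.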
# [33] = tested on: Bacillus anthracis; experiment: Protection against Bacillus anthracis Sterne spores induced cell death in mouse J774A1 cells assessed as live viable cells at 10 uM by Sytox green dye staining assay relative to untreated control; format: functional, J774.A1
# [34] = tested on: Priestia megaterium; experiment: Antimicrobial activity against Bacillus megaterium clinical isolate by broth microdilution method; format: functional
# [35] = tested on: Burkholderia pseudomallei; experiment: Antimicrobial activity against Burkholderia pseudomallei DD503 by broth microdilution method; format: functional
# [36] = tested on: Staphylococcus aureus; experiment: Antimicrobial activity against methicillin-resistant Staphylococcus aureus 1094 by broth microdilution method; format: functional
# [37] = tested on: Bacillus anthracis; experiment: microbe, parasite or virus in culture; details: Ames; remark: listed apart in the source
# [38] = Cytotoxicity against human HeLa cells after 3 days by MTS assay in presence of 10% fetal calf serum; format: cell-based
# [39] = tested on: Yersinia pestis; experiment: Antibacterial activity against Yersinia pestis CO92 infected in C57BL/6 mouse assessed as protection against microbe-induced mortality at 10 mg/kg, ip for 5 days every 6 hrs administered 6 hrs post bacterial challenge measured after 15 days post infection; format: functional; details: route intraperitoneal
# [40] = tested on: Burkholderia cepacia; experiment: Antimicrobial activity against Burkholderia cepacia clinical isolate by broth microdilution method; format: functional; how it was run: as §1
# [41] = tested on: Burkholderia mallei; experiment: Antimicrobial activity against Burkholderia mallei ATCC 23344 by broth microdilution method; format: functional
# [42] = tested on: Staphylococcus aureus; experiment: Antimicrobial activity against methicillin-resistant Staphylococcus aureus clinical isolate by broth microdilution method; format: functional
smiles,measurement,setting,value
c1cc2cc(-c3ccc(-c4cc5ccc(C6=NCCN6)cc5[nH]4)cc3)[nH]c2cc1C1=NCCN1,MIC,[1],0.2 µg/mL
same,MIC,[2],0.3 µg/mL
same,MIC,[3],< 0.1 µg/mL
same,Activity,[4],Non-toxic
same,MIC,[5],0.1 µg/mL
same,MIC,[6],< 0.1 µg/mL
same,MIC,[7],Active
same,inhibition,[8],inactive
same,MIC,[9],0.2 µg/mL
same,MIC,[10],21 µg/mL
same,MIC,[11],0.7 µg/mL
same,MIC,[12],0.2 µg/mL
same,Activity,[13],Active
same,MIC,[14],0.1 µg/mL
same,MIC,[15],1.1 µg/mL
same,Activity,[16],5%
same,survival at 10 mg/kg,[17],80%
same,survival at 10 mg/kg,[18],100%
same,MIC,[19],< 0.1 µg/mL
same,MIC,[20],3.4 µg/mL
same,Activity,[21],22%
same,MIC,[22],0.7 µg/mL
same,MIC,[23],7.5 µg/mL
same,MIC,[24],0.3 µg/mL
same,MIC,[25],3.8 µg/mL
same,MBC,[26],0.4 µg/mL
same,MIC,[27],0.1 µg/mL
same,MIC,[28],0.7 µg/mL
same,viability at 10 µM,[29],94%
same,MIC,[30],< 0.1 µg/mL
same,MIC,[31],0.7 µg/mL
same,inhibition,[32],Active
same,Activity,[33],77%
same,MIC,[34],0.3 µg/mL
same,MIC,[35],1.7 µg/mL
same,MIC,[36],0.2 µg/mL
same,MBC,[37],0.7 µg/mL
same,MIC,[37],0.3 µg/mL
same,CC50 at 72 h,[38],3 µg/mL
same,survival at 10 mg/kg,[39],90%
same,MIC,[40],> 20 µg/mL
same,MIC,[41],1.7 µg/mL
same,MIC,[42],0.3 µg/mL
